We go through 2 compounds from ChEMBL document CHEMBL1143078, “Synthesis and anti-Helicobacter pylori activity of 5-(nitroaryl)-1,3,4-thiadiazoles with certain sulfur containing alkyl side chain” (Bioorg Med Chem Lett, 2008).

The subject of one experiment is Staphylococcus aureus. In words: Antibacterial activity against Staphylococcus aureus ATCC 6538P after 18 hrs by serial dilution method. Format: functional. The procedure, abridged: (§1)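 Agar dilution MIC. Compound stock diluted with water, then serially doubled in melted Mueller–Hinton agar to 64, 32, 16 and 8 µg/mL. Plates inoculated with 1-5 × 10^4 CFU and incubated 18 h at 37 °C. MIC is the lowest concentration giving no visible growth.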

The test system of experiment [1] is Staphylococcus epidermidis. In words: Antibacterial activity against Staphylococcus epidermidis ATCC 12228 after 18 hrs by serial dilution method. Format: functional. Conditions: ATCC 12228, 18 h. The gist of the method:
as §1

In the next experiment the test system is Escherichia coli. The experiment is described as follows: Antibacterial activity against Escherichia coli ATCC 8739 after 18 hrs by serial dilution method. It is filed as functional. Conditions: ATCC 8739, 18 h. The gist of the method: as §1
Another experiment relates to Klebsiella pneumoniae. In words: Antibacterial activity against Klebsiella pneumoniae ATCC 10031 after 18 hrs by serial dilution method. It is filed as functional. Conditions: ATCC 10031, 18 h. The gist of the method:
as §1

The subject of a further experiment is Candida albicans. The experiment is described as follows: Antifungal activity against Candida albicans PTCC 5027 after 72 hrs by agar dilution method. It is filed as functional. (In agar dilution, organisms are placed on agar that contains the substance at set levels.)
Another experiment concerns Saccharomyces cerevisiae. The experiment is described as follows: Antifungal activity against Saccharomyces cerevisiae PTCC 5177 after 72 hrs by agar dilution method. It is filed as functional.
A further experiment concerns Nannizzia gypsea. In words: Antifungal activity against Microsporum gypseum PTCC 5070 after […] by agar dilution method. Format: functional. The gist of the method:
(§2)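 Agar dilution on Sabouraud dextrose agar. Compound stocks in DMSO. Inocula about 10^5 CFU/mL from log-phase broth cultures. Plates run in triplicate at 30 °C: about 24–48 h for yeasts, about 72 h for moulds, about 168 h for dermatophytes. MIC is the lowest concentration with no visible growth on the plate.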

The subject of another experiment is Aspergillus niger. The experiment is described as follows: Antifungal activity against Aspergillus niger PTCC 5012 after 72 hrs by agar dilution method. It is filed as functional. The gist of the method:
as §2

Experiment [2] relates to Helicobacter pylori. The experiment is described as follows: Antibacterial activity against metronidazole-sensitive Helicobacter pylori assessed as inhibition zone diameter at 8 ug/disk after 3-5 days by paper disk diffusion assay. It is filed as functional. The procedure, abridged: (§3)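 Filter-paper disk diffusion (6 mm disks), with the compound applied in 40 µL methanol and dried. Disks placed on Mueller–Hinton agar with 7% defibrinated horse blood, inoculated with 48 h H. pylori clinical-isolate suspension at 2 McFarland (10^7-10^8 CFU/mL). Incubated 3–5 days at 37 °C microaerophilically (5% O2, 15% CO2, 80% N2). Mean inhibition-zone diameter (mm) from triplicates.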
(In general: A growth-free zone around the sample is the usual read-out of agar diffusion tests.)

In experiment [3] the test system is Helicobacter pylori. The experiment is described as follows: Antibacterial activity against metronidazole-sensitive Helicobacter pylori assessed as inhibition zone diameter at 16 ug/disk after 3-5 days by paper disk diffusion assay. It is filed as functional. The procedure, abridged: (§4)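 Filter paper disks (6 mm) loaded with compound in 40 μL methanol, dried, placed on Mueller–Hinton agar with 7% defibrinated horse blood pre-inoculated with H. pylori suspension (2 McFarland, 10⁷-10⁸ CFU/mL; 48 h cultures checked for coccoid forms); incubated microaerophilically (5% O2, 15% CO2, 80% N2) at 37 °C for 3–5 days; mean inhibition zone diameter (mm) of triplicates.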

The test system of experiment [4] is Helicobacter pylori. The experiment is described as follows: Antibacterial activity against metronidazole-sensitive Helicobacter pylori assessed as inhibition zone diameter at 32 ug/disk after 3-5 days by paper disk diffusion assay. It is filed as functional. The procedure, abridged:
as §3

In experiment [5] the test system is Helicobacter pylori. The experiment is described as follows: Antibacterial activity against metronidazole-resistant Helicobacter pylori assessed as inhibition zone diameter at 8 ug/disk after 3-5 days by paper disk diffusion assay. Format: functional. The procedure, abridged:
as §4

Experiment [6] concerns Helicobacter pylori. The experiment is described as follows: Antibacterial activity against metronidazole-resistant Helicobacter pylori assessed as inhibition zone diameter at 16 ug/disk after 3-5 days by paper disk diffusion assay. Format: functional. The procedure, abridged:
as §4

The subject of experiment [7] is Helicobacter pylori. In words: Antibacterial activity against metronidazole-resistant Helicobacter pylori assessed as inhibition zone diameter at 32 ug/disk after 3-5 days by paper disk diffusion assay. It is filed as functional. The gist of the method: as §4
The test system of experiment [8] is Helicobacter pylori. In words: Antibacterial activity against Helicobacter pylori isolate assessed as inhibition zone diameter at 0.5 ug/disk after 3-5 days by paper disk diffusion assay. It is filed as functional. The gist of the method: as §3
Experiment [9] has as its system Helicobacter pylori. The experiment is described as follows: Antibacterial activity against Helicobacter pylori isolate assessed as inhibition zone diameter at 1 ug/disk after 3-5 days by paper disk diffusion assay. It is filed as functional. The procedure, abridged: as §3
Experiment [10] has as its system Helicobacter pylori. In words: Antibacterial activity against Helicobacter pylori isolate assessed as inhibition zone diameter at 2 ug/disk after 3-5 days by paper disk diffusion assay. Format: functional. The procedure, abridged:
as §3

Experiment [11] relates to Helicobacter pylori. The experiment is described as follows: Antibacterial activity against Helicobacter pylori isolate assessed as inhibition zone diameter at 4 ug/disk after 3-5 days by paper disk diffusion assay. Format: functional. The gist of the method: as §3
Experiment [12] has as its system Helicobacter pylori. In words: Antibacterial activity against Helicobacter pylori isolate assessed as inhibition zone diameter at 8 ug/disk after 3-5 days by paper disk diffusion assay. Format: functional. The procedure, abridged:
as §3

Experiment [13] relates to Helicobacter pylori. The experiment is described as follows: Antibacterial activity against Helicobacter pylori isolate assessed as inhibition zone diameter at 16 ug/disk after 3-5 days by paper disk diffusion assay. It is filed as functional. The gist of the method: as §3
Experiment [14] concerns Helicobacter pylori. In words: Antibacterial activity against Helicobacter pylori isolate assessed as inhibition zone diameter at 32 ug/disk after 3-5 days by paper disk diffusion assay. Format: functional. The procedure, abridged: as §3
The nature of experiment [15]: Cytotoxicity against mouse NIH/3T3 cells after 72 hrs by MTT assay. It is filed as cell-based. Conditions: NIH3T3, 72 h. The gist of the method: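 NIH/3T3 mouse fibroblasts in exponential phase trypsinized and seeded at 5×10^4 cells/mL, then given serially diluted compound in triplicate and incubated 72 h. MTT (5 mg/mL solution) added for 1 h, formazan dissolved in DMSO, absorbance read at 492 nm. IC50 calculated from dose-response curves versus untreated controls, as mean ± SD of triplicates.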
In general terms: Tetrazolium assays rely on reduction of a dye to a coloured formazan, in cell work by metabolically active cells.

In brackets after ≈: the same amount, converted by molar mass.

`CCSCCSc1nnc(-c2ncc([N+](=O)[O-])n2C)s1`: the minimal inhibitory concentration (MIC) in the experiment with Staphylococcus aureus is over 32 µg/mL; in experiment [1], 32 µg/mL (≈ 96.5 µM); in the experiment with Escherichia coli it was over 32 µg/mL; against Klebsiella pneumoniae, over 32 µg/mL; against Candida albicans, over 32 µg/mL; in the experiment on Saccharomyces cerevisiae, over 32 µg/mL. Moreover, the MIC in the experiment with Nannizzia gypsea and against Aspergillus niger was over 32 µg/mL throughout. For the same compound, the Activity is 32 mm in the experiment on Helicobacter pylori [2]; 37 mm in the experiment on Helicobacter pylori [3]; 48 mm in the experiment with Helicobacter pylori [4]; 35 mm in the experiment on Helicobacter pylori [5]; 47 mm with Helicobacter pylori [6]; 59 mm in the experiment on Helicobacter pylori [7]. The Activity in the experiment with Helicobacter pylori [8] was found to be 12.2 mm; in the experiment with Helicobacter pylori [9], 15 mm; in the experiment with Helicobacter pylori [10] it was 19.5 mm; in the experiment on Helicobacter pylori [11], 25.4 mm; with Helicobacter pylori [12], 31.7 mm; with Helicobacter pylori [13], 36.5 mm. In the experiment with Helicobacter pylori [14], the Activity was 42.6 mm. In experiment [15], this compound showed a half-maximal inhibitory concentration (IC50) of 61.5 µg/mL (≈ 186 µM).
Turning to `CCSCCSc1nnc(-c2ccc([N+](=O)[O-])o2)s1`, the minimal inhibitory concentration (MIC) in the experiment with Staphylococcus aureus was over 32 µg/mL; in [1], 32 µg/mL (≈ 101 µM); against Escherichia coli it was over 32 µg/mL; with Klebsiella pneumoniae it was over 32 µg/mL; against Candida albicans, over 32 µg/mL; in the experiment with Saccharomyces cerevisiae, over 32 µg/mL. Moreover, the minimal inhibitory concentration (MIC) in the experiment with Nannizzia gypsea and against Aspergillus niger was over 32 µg/mL throughout. In addition, the Activity with Helicobacter pylori [2] was 22 mm; with Helicobacter pylori [3] it was 31 mm; in the experiment on Helicobacter pylori [4] it was 42 mm; with Helicobacter pylori [5] it was 16 mm; in the experiment with Helicobacter pylori [6], 21 mm; in the experiment with Helicobacter pylori [7], 28 mm. For the same compound, the Activity turned out to be 6 mm with Helicobacter pylori [8]; 11.1 mm with Helicobacter pylori [9]; 16.4 mm in the experiment on Helicobacter pylori [10]; 21.5 mm in the experiment on Helicobacter pylori [11]; 28.3 mm with Helicobacter pylori [12]; 30.7 mm with Helicobacter pylori [13]. The Activity in the experiment on Helicobacter pylori [14] is recorded as 34.9 mm. For the same compound, the IC50 in experiment [15] is 5 µg/mL (≈ 15.8 µM).

Usually MIC stands for the lowest concentration found to suppress growth. Lower therefore signals a more susceptible organism. The term IC50 denotes the concentration needed to halve the response being measured.
